How the values were obtained:
[1] = target: Receptor tyrosine-protein kinase erbB-4 (Homo sapiens) (UniProt Q15303); assay: Inhibition of recombinant human N-terminal His6-tagged Erbb4 (706 to 991 residues) expressed in baculovirus infected Sf21 insect cells at 100 nM using poly (Glu, Tyr)4:1 as substrate measured after 1 hr by ELISA relative to control
In short: (§1)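 Recombinant kinase was incubated with compound in reaction buffer containing 5 μM ATP, in wells precoated with poly(Glu,Tyr) 4:1, for 1 h at 37 °C. Phosphorylation was detected by ELISA.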

c-KIT = c-KIT (Homo sapiens, UniProt P10721); assay: Inhibition of recombinant human N-terminal GST-tagged c-KIT (544 to end residues) expressed in baculovirus infected Sf21 insect cells at 10 nM using poly (Glu, Tyr)4:1 as substrate measured after 1 hr by ELISA relative to control; conditions: probe poly (Glu, Tyr)4:1; in short: as §1
c-KIT, sequence (P10721 whole entry): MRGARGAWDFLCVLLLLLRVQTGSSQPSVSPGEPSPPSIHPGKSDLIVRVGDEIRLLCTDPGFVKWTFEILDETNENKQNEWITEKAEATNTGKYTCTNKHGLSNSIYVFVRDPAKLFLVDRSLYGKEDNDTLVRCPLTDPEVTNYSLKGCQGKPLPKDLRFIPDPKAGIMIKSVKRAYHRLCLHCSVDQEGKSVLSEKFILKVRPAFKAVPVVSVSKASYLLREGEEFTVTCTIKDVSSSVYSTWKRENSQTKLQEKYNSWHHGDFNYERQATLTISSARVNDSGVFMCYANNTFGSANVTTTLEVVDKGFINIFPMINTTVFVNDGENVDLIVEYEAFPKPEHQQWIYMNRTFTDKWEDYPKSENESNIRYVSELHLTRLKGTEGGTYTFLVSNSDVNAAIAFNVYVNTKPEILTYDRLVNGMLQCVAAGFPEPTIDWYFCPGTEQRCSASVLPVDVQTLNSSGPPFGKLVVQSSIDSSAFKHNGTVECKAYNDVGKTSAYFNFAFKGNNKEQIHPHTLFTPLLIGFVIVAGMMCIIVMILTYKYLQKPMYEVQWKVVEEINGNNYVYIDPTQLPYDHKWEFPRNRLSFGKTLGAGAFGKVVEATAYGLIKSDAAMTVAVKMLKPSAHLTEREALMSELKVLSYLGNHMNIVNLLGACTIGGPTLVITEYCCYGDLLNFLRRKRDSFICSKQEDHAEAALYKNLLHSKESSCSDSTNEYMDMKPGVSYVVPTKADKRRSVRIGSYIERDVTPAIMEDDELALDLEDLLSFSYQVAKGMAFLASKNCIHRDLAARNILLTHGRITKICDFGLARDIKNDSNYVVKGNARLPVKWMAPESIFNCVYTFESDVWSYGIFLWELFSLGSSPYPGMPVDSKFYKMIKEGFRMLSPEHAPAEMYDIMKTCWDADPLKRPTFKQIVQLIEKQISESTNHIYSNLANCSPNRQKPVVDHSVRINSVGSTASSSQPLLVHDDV

[2] = MRT (infinity) in Sprague-Dawley rat at 2 mg/kg, iv administered […] by LC-MS/MS analysis; format: ADME, organism-based; conditions: in vivo
In short: (§2)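 Male SD rats (200 ± 20 g), fasted 12 h, n = 3; single intravenous dose of 2 mg/kg in DMSO/EtOH/PEG300/saline (5/5/40/50). Femoral vein blood at 15–1440 min; plasma precipitated with methanol containing internal standard, assayed by LC–MS/MS; noncompartmental analysis (MRT = AUMC/AUC, Vss = CL × MRT).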

[3] = target: Fibroblast growth factor receptor 1 (Homo sapiens, UniProt P11362); assay: Inhibition of recombinant human N-terminal GST-tagged FGFR1 (456 to 765 residues) expressed in baculovirus infected Sf21 insect cells at 100 nM using poly (Glu, Tyr)4:1 as substrate measured after 1 hr by ELISA relative to control; in short: as §1
Fibroblast growth factor receptor 1, sequence (P11362 22-822 limits assumed): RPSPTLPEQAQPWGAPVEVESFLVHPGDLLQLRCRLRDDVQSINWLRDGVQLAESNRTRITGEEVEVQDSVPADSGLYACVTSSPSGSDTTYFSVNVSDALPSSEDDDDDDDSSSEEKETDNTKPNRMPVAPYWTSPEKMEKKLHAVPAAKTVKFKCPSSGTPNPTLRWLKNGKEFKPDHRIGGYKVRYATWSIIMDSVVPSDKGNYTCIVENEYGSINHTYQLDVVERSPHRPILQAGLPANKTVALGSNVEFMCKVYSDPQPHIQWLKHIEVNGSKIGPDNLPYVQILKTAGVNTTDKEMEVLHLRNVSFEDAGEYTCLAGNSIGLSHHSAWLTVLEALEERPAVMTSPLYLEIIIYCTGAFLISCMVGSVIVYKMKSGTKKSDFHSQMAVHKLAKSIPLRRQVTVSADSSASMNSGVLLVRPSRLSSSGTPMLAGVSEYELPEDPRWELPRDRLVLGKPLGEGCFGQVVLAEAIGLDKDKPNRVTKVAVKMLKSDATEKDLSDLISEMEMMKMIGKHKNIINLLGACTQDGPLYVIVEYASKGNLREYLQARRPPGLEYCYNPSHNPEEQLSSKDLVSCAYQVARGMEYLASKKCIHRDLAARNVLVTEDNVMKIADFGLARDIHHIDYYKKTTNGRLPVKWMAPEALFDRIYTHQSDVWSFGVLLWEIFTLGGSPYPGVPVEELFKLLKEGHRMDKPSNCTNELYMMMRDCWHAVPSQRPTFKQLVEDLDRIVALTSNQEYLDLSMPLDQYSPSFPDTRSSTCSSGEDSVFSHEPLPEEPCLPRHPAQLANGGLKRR

[4] = AUC (0 to t) in Sprague-Dawley rat at 2 mg/kg, iv administered […] by LC-MS/MS analysis; format: ADME, organism-based; conditions: in vivo
In short: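 Male SD rats (200 ± 20 g) were fasted 12 h with free access to water, n = 3 per group. One group received 2 mg/kg iv in DMSO/EtOH/PEG300/saline (5/5/40/50). The other received 5 mg/kg by oral gavage in DMSO/HPMC (5/95). Femoral-vein plasma was taken at 15–1440 min, methanol-precipitated with internal standard, and measured by LC–MS/MS. Noncompartmental analysis; AUC by trapezoidal method.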

[5] = Volume of distribution at steady state in Sprague-Dawley rat at 2 mg/kg, iv administered […] by LC-MS/MS analysis; format: ADME, organism-based; conditions: in vivo, read-out: Vdss; in short: as §2
[6] = target: Receptor tyrosine-protein kinase erbB-2 (Homo sapiens) (UniProt P04626); assay: Inhibition of recombinant Erbb2 (unknown origin) at 1000 nM using poly (Glu, Tyr)4:1 as substrate measured after 1 hr by ELISA relative to control; in short: as §1
Receptor tyrosine-protein kinase erbB-2 (Homo sapiens), sequence (P04626 whole entry): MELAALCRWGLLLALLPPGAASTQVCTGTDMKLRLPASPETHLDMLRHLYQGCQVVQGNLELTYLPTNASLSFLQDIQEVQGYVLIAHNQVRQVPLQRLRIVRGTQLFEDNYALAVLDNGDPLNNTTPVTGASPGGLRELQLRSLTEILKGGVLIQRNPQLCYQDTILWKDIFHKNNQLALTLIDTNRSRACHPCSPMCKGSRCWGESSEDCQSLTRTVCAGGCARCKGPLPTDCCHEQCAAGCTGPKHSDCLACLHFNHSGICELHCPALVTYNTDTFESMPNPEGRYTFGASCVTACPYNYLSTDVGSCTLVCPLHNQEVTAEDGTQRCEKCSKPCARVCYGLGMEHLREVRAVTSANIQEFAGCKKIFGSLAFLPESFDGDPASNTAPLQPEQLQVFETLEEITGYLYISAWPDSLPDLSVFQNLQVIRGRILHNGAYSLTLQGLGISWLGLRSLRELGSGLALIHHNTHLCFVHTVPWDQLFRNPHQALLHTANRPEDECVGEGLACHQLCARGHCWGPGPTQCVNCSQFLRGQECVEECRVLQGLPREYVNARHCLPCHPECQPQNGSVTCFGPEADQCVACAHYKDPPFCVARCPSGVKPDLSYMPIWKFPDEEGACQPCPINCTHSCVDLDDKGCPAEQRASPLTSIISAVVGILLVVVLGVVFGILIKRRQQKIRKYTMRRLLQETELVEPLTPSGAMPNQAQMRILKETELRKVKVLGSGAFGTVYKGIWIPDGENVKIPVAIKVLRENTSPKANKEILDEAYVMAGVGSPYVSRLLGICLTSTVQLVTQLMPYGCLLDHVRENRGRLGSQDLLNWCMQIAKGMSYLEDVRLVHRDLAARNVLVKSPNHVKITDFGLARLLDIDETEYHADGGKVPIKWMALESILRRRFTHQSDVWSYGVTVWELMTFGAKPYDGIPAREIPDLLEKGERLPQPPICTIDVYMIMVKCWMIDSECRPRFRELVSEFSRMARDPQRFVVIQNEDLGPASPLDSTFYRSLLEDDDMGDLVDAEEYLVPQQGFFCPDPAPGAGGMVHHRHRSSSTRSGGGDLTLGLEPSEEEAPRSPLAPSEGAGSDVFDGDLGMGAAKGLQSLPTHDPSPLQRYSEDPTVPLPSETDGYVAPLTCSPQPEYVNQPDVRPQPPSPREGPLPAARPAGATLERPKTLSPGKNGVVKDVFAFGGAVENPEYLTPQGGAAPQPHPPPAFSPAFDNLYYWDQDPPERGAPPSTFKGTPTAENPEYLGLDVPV

Receptor tyrosine-protein kinase erbB-4 (Homo sapiens), sequence (Q15303 whole entry, the tested form may be a part): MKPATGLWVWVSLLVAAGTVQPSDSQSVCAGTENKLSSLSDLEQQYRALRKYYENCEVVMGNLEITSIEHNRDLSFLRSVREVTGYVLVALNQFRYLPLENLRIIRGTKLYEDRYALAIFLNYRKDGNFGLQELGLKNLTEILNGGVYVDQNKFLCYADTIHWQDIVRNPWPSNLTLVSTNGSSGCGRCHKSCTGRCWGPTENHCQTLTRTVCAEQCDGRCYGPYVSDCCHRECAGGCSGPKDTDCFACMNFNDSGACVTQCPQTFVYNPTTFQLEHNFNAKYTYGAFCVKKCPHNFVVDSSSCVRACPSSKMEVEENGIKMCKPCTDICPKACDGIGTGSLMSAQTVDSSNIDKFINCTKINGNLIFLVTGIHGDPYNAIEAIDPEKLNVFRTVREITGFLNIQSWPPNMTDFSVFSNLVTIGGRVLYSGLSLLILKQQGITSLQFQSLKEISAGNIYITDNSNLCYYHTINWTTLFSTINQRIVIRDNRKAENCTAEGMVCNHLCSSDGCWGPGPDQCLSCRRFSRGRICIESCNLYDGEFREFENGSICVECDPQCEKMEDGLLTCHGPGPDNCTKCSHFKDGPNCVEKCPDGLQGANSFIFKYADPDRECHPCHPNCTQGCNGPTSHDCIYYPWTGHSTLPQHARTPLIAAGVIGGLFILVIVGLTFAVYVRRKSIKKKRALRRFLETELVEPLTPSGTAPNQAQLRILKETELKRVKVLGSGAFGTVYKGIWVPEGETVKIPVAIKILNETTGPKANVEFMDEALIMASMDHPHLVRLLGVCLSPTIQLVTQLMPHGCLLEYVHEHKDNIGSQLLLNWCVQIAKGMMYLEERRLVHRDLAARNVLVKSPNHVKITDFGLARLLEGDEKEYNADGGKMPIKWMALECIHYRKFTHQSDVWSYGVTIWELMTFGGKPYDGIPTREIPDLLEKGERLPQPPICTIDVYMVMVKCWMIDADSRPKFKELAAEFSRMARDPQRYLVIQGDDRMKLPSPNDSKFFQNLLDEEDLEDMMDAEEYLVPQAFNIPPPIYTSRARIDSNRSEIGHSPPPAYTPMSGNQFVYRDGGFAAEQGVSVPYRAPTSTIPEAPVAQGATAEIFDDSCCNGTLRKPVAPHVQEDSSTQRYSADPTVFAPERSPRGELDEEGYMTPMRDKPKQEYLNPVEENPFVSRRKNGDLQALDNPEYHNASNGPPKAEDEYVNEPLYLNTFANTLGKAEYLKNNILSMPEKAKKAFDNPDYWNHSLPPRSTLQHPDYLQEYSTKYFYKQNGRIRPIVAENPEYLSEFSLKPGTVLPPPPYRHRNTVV

inhibition [1]: 6.6%
inhibition at 1 h, 0.01 µM (c-KIT): 70.4%
MRT inf [2]: 2.3 h
inhibition [3]: 0%
AUC(0-t) [4]: 729 ng·h/mL
Vd [5]: 6.34 L/kg
inhibition [6]: 9.5%
SMILES: Cc1ccc(C(=O)Nc2ccc(Cl)cc2)cc1C#Cc1cc(-c2cnn(C)c2)cnc1N

Reference: ChEMBL document CHEMBL4321879, “Novel Class of Colony-Stimulating Factor 1 Receptor Kinase Inhibitors Based on an o-Aminopyridyl Alkynyl Scaffold as Potential Treatment for Inflammatory Disorders” (J Med Chem, 2020)
